The source of these data is ChEMBL document CHEMBL1131303, “New cyclooxygenase-2/5-lipoxygenase inhibitors. 2. 7-tert-butyl-2,3-dihydro-3,3-dimethylbenzofuran derivatives as gastrointestinal safe antiinflammatory and analgesic agents: variations of the dihydrobenzofuran ring” (J Med Chem, 1998).

Bounds are passed on as bounds.

The species named for assay [1] is Mus musculus. The assay is described as follows: The compound was tested for effective dose for reduction in phenylquinone-induced abdominal constriction. The format is functional. Particulars: Abdomen. In outline:
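Phenylquinone-induced abdominal constriction assay run as an oral dose-response study. The ED50 was derived from reduction of constrictions.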

For assay [2], the system named is Mus musculus. The assay is described as follows: The compound was tested for reduction in phenylquinone-induced abdominal constriction and is expressed in % reduction at a po (per oral) dose of 70 mg/kg. It counts as functional, Abdomen. In outline:
(§1)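 Phenylquinone-induced abdominal constriction analgesia assay. A single oral screening dose of 70 mg/kg was given, and the read-out is percent reduction in constrictions versus control. Tebufelone and naproxen served as reference agents.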

The species entered for assay [3] is Mus musculus. In words: The compound was tested for reduction in phenylquinone-induced abdominal constriction. The format is functional. The settings on record: Abdomen.
Assay [4] concerns Rattus norvegicus. In words: Carrageenan paw edema index (CPE index) as ratio of the reduction in paw volume of tested compound relative to the compound tebufelone at peroral dose of 50 mg/kg. It counts as functional. The settings on record: route oral. (In general: The carrageenan paw model is a standard test of acute inflammation.)
The target in assay [5] is Prostaglandin G/H synthase 1 (Homo sapiens, UniProt P23219). The assay is described as follows: Inhibition of Prostaglandin G/H synthase 1 (COX-1). In a few lines: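 Isolated human COX-1 enzyme from platelets. Duplicate samples were each tested in duplicate, and IC50 values were determined.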
Prostaglandin G/H synthase 1, sequence (P23219 whole entry): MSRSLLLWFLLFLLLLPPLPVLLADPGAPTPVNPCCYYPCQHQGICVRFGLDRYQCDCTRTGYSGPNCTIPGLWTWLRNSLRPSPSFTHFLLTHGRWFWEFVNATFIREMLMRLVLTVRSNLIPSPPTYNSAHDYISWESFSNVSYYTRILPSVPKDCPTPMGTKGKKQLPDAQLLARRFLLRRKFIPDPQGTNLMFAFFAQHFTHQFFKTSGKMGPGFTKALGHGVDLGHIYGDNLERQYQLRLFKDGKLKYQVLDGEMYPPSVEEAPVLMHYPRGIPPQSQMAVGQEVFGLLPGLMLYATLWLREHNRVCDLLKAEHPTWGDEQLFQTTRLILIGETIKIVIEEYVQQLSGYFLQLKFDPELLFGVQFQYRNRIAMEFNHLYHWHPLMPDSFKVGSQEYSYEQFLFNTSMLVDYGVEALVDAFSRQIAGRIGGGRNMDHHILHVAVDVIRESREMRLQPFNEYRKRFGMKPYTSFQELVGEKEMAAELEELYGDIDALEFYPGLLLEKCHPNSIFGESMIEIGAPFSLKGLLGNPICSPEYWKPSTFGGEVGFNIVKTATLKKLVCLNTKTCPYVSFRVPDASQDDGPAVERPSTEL
Assay [6] concerns the target T1, Prostaglandin G/H synthase 2 (Homo sapiens, UniProt P35354).
T1 sequence (P35354 whole entry): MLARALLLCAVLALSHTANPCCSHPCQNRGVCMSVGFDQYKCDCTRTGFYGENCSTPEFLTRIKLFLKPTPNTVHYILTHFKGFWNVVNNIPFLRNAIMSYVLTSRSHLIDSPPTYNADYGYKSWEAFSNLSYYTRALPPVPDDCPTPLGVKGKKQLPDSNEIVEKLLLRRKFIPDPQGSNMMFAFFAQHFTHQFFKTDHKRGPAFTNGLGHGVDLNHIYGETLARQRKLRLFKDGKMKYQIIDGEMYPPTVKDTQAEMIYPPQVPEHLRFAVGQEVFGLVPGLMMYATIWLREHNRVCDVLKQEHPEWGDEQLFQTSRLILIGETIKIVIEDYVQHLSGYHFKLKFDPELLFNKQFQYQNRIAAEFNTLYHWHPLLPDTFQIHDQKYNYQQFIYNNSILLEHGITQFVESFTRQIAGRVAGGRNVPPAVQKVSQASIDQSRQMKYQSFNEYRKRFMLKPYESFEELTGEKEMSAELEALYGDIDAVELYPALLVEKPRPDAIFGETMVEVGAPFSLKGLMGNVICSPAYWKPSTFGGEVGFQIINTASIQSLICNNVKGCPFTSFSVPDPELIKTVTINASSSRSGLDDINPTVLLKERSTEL

Assay [7] concerns the target T2, Polyunsaturated fatty acid 5-lipoxygenase (Rattus norvegicus, UniProt P12527).
T2 sequence (P12527 whole entry): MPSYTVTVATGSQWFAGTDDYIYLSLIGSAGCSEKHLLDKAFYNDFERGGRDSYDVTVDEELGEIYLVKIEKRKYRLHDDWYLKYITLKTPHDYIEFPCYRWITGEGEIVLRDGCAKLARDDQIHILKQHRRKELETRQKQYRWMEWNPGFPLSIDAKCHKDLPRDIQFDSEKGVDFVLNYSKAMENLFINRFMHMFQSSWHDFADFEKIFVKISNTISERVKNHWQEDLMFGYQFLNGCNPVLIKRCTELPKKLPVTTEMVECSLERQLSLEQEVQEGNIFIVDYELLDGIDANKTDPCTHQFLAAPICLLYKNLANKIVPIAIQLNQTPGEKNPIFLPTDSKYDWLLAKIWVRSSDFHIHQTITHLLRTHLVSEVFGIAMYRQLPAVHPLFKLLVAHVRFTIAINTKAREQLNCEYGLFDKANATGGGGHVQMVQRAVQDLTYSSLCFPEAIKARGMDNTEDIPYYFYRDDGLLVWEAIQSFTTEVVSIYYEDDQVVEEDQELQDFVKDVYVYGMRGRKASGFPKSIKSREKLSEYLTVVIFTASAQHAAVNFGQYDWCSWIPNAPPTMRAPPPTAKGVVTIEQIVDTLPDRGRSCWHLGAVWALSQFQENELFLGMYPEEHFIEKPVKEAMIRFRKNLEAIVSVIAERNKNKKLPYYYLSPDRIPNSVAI
In words: Inhibition of 5-lipoxygenase (LOX)in RBL cells. The format is cell-based.

Assay [8] relates to Mus musculus. In words: The compound was tested for reduction in phenylquinone-induced abdominal constriction and is expressed in % reduction at a po (per pral) dose of 70 mg/kg. The format is functional, Abdomen. In a few lines:
as §1

Broadly, the ED50 is the dose at which the effect has come halfway, by size or by number of responders. Compound `CC(C)(C)c1cc(C(=O)CCCC2CC2)cc2c1OCC2(C)C` showed an ED50 in assay [1] of 11 mg/kg.

For the compound `CCCCC(=O)c1cc(C(C)(C)C)c2c(c1)C(C)(C)CO2`, the Reduction in assay [2] was found to be 38%.

In assay [3], `CCCC(=O)c1cc(C(C)(C)C)c2c(c1)C(C)(C)CO2` returned an ED50 of 21 mg/kg.

Turning to `CC(C)(O)CC(=O)c1cc(C(C)(C)C)c2c(c1)C(C)(C)CO2`, the CPE index in assay [4] was determined as 0.49.

Take `CC(C)(C)c1cc(C(=O)CCCC2CC2)cc2c1SCC2(C)C`: the CPE index in assay [4] amounted to 0.74.

`C#CCCCC(=O)c1cc2c(c(C(C)(C)C)c1)OCC2`: the CPE index in assay [4] was determined as 0.84. The compound also came in with a Reduction in assay [2] of 67%.

Take `CCCCC(=O)c1cc(C(C)(C)C)c2c(c1)C(C)(C)CCN2`: the CPE index in assay [4] was determined as 0.02.

With `O=C(CCCC1CC1)c1ccc2c(c1)CCO2`, in assay [4], the CPE index was 0.13.

As for `CCCCC(=O)c1cc(C(C)(C)C)c2c(c1)C(C)(C)CCO2`, the CPE index in assay [4] was found to be 0.69. For the same compound, the 50% effect level in assay [1] (ED50) was put at a dose of 53 mg/kg.

As to `CCCCC(=O)c1ccc2c(c1)CCO2`, in assay [4], the CPE index worked out at 0.

What is called IC50 is the concentration that inhibits the measured activity by half. On to `CC1(C)COc2ccc(C(=O)CCCC3CC3)cc21`, for which the figures for the half-inhibitory concentration (IC50) in assay [5] and in assay [6] were 25 µM and 8 µM, respectively. For the same compound, in assay [4], the CPE index worked out at 0.5.

As to `CCCC(=O)c1ccc2c(c1)C(C)(C)CO2`, the CPE index in assay [4] is 0.31.

Regarding `CCCC(=O)c1cc(C(C)(C)C)c2c(c1)C(C)(C)CS2`, the IC50 in assay [5] amounted to 1.5 µM; in assay [6] it was 0.15 µM. In addition, the CPE index in assay [4] worked out at 1.04. The compound further came in with an ED50 in assay [1] of 74 mg/kg.

As to `CC(C)(C)c1cc(C(=O)CCCC2CC2)cc2c1NCCC2(C)C`, the CPE index in assay [4] is on record as 0.

Consider `CCCCC(=O)c1cc2c(c(C(C)(C)C)c1)OCC2`, for which the CPE index in assay [4] amounted to 0.69. Further, the ED50 in assay [1] is 0.6 mg/kg.

Consider `CN1CC(C)(C)c2cc(C(=O)CCCC3CC3)cc(C(C)(C)C)c21`, for which the CPE index in assay [4] was found to be 0.36.

In the case of `CCc1cc(C(=O)CCCC2CC2)cc2c1OCC2(C)C`, the IC50 in assay [7] was determined as 18 µM; in assay [5] it was 20 µM; in assay [6], 5 µM.

On to `CCCCC(=O)c1cc(C(C)(C)C)c2c(c1)C(C)(C)CCN2C`, for which the half-maximal inhibitory concentration (IC50) in assay [5] is 2 µM; in assay [6], 0.3 µM. The CPE index in assay [4] was determined as 0.42.

`CC(C)(C)c1cc(C(=O)CCCC2CC2)cc2c1OCCC2(C)C`: the IC50 was found to be 8 µM in assay [7], 20 µM in assay [5] and 3 µM in assay [6]. For the same compound, in assay [4], the CPE index was 0.57. Moreover, the Reduction in assay [2] is 10%.

Take `CC(C)(C)c1cc(C(=O)CCCC2CC2)cc2c1OCCC2`: the CPE index in assay [4] came out at 0.05.

With `CCCCC(=O)c1cc2c(c(C(C)(C)C)c1)OCCC2`, the CPE index in assay [4] is listed as 0.21.

Regarding `CC(C)(O)CC(=O)c1cc2c(c(C(C)(C)C)c1)OCC2`, in assay [4], the CPE index was determined as 0.98. Moreover, the 50% effect level in assay [1] (ED50) was put at a dose of 21 mg/kg.

Regarding `CC(C)(O)CC(=O)c1cc2c(c(C(C)(C)C)c1)OCCC2`, in assay [4], the CPE index was determined as 0.7. The compound also had a Reduction in assay [2] of 50%.

Turning to `C#CCCCC(=O)c1cc2c(c(C(C)(C)C)c1)OCCC2`, the CPE index in assay [4] is given as 1.04. Also, the Reduction in assay [2] came to 79%.

With `CC(C)(O)CC(=O)c1cc(C(C)(C)C)c2c(c1)C(C)(C)CCO2`, the CPE index in assay [4] came to 0.48.

Regarding `C#CCCCC(=O)c1cc(C(C)(C)C)c2c(c1)C(C)(C)CCO2`, in assay [4], the CPE index is 0.57. In assay [2], this compound displayed a Reduction of 46%.

Turning to `CCCCC(=O)c1cc(C(C)(C)C)c2c(c1)C(C)(C)CCS2`, the Reduction in assay [8] amounted to 17%. In addition, the IC50 in assay [5] and in assay [6] was 0.4 µM in each case. Also, the CPE index in assay [4] amounted to 0.86.

Take `CC(C)(O)CC(=O)c1ccc2c(c1)C(C)(C)CO2`: the CPE index in assay [4] is given as 0.39.

As to `CCCC(=O)c1cc(C(C)(C)C)c2c(c1)C(C)(CC)CO2` (stereo not given), in assay [4], the CPE index is 0.68. This compound also came in with a Reduction in assay [2] of 45%.

For `CC(C)(C)c1cc(C(=O)CCCC2CC2)cc2c1OCC2`, the IC50 in assay [7] amounted to 12 µM; in assay [5] it was 5 µM; in assay [6] it was 15 µM. Besides, the CPE index in assay [4] was 0.5. In assay [1], the 50% effect level (ED50) was put at a dose of 6 mg/kg.

As to `CC1(C)COc2c(C3CCCC3)cc(C(=O)CCCC3CC3)cc21`, the IC50 in assay [5] is greater than 100 µM; in assay [6], 20 µM. For the same compound, the CPE index in assay [4] is given as 0.27.

`CN1CCC(C)(C)c2cc(C(=O)CCCC3CC3)cc(C(C)(C)C)c21`: in assay [4], the CPE index worked out at 0.37.

On to `COc1ccc2cc([C@H](C)C(=O)O)ccc2c1` [NAPROXEN], for which the 50% effect level in assay [3] (ED50) was put at a dose of 1.3 mg/kg. Further, in assay [4], the CPE index is given as 1.06.

As to `C#CCCCC(=O)c1cc(C(C)(C)C)c(O)c(C(C)(C)C)c1` [TEBUFELONE], the ED50 in assay [3] turned out to be 26 mg/kg.
